Format in all cases: functional
In test [1] the test system is Mycobacterium tuberculosis. The test is described as follows: Antimycobacterial activity against multidrug resistant Mycobacterium tuberculosis at 0.5 ug/ml after 72 hrs by LRP assay. The method, boiled down:
(§1)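 Luciferase reporter phage assay on M. tuberculosis (H37Rv, or clinical isolates resistant to S, H, R and E). Each sample had two drug-free controls and four drug concentrations, incubated 72 h at 37 °C. High-titer phAE129 phage plus 0.1 M CaCl₂ was added, then 4 h at 37 °C. Equal volume D-luciferin (0.3 mM, pH 4.5 citrate) was added; RLU integrated 10 s, duplicate mean; % RLU reduction vs control.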

For test [2], the system named is Mycobacterium tuberculosis. The test is described as follows: Antimycobacterial activity against multidrug resistant Mycobacterium tuberculosis at 10 ug/ml after 72 hrs by LRP assay. The method, boiled down: as §1
Test [3] relates to Mycobacterium tuberculosis. The test is described as follows: Antimycobacterial activity against multidrug resistant Mycobacterium tuberculosis at 0.05 ug/ml after 72 hrs by LRP assay. A digest of the protocol:
as §1

Test [4] has as its system Mycobacterium tuberculosis. The test is described as follows: Antimycobacterial activity against multidrug resistant Mycobacterium tuberculosis at 5 ug/ml after 72 hrs by LRP assay. A digest of the protocol:
as §1

Take `COc1ccc(/C=N/NC(=O)c2ccc(N3CCOCC3)cc2)cc1`: the Activity in test [1] was 82.97%; in test [2], 90.36%; in test [3] it was 56.53%; in test [4], 89.33%.

Turning to `O=C(N/N=C/c1cccc([N+](=O)[O-])c1)c1ccc(N2CCOCC2)cc1`, the Activity worked out at 87.17% in test [1], 88.86% in test [2], 29.92% in test [3] and 90.07% in test [4].

Take `O=C(N/N=C/c1ccc(F)cc1)c1ccc(N2CCOCC2)cc1`: the Activity in test [1] is given as 86.33%; in test [2], 95.09%; in test [3] it was 83.22%; in test [4] it was 93.28%.

With `Cc1ccc(/C=N/NC(=O)c2ccc(N3CCOCC3)cc2)cc1`, the Activity in test [1] came to 87.24%; in test [2], 91.37%; in test [3], 48.49%; in test [4], 90.83%.

On to `CN(C)c1ccc(/C=N/NC(=O)c2ccc(N3CCOCC3)cc2)cc1`, for which the Activity is given as 90.72% in test [1], 95.02% in test [2], 48.14% in test [3] and 93.18% in test [4].

For `NNC(=O)c1ccncc1` [ISONIAZID], the Activity in test [1] is 89.6%; in test [2] it was 94.7%; in test [3], 84.37%; in test [4] it was 95.85%.

In the case of `O=C(N/N=C/c1ccc(O)cc1)c1ccc(N2CCOCC2)cc1`, the Activity worked out at 73.58% in test [1], 88.45% in test [2], 43.92% in test [3] and 88.08% in test [4].

Turning to `O=C(N/N=C/c1ccc(Cl)cc1)c1ccc(N2CCOCC2)cc1`, the Activity in test [1] is reported as 89.91%; in test [2] it was 94.29%; in test [3], 67.15%; in test [4], 91.19%.

For `O=C(N/N=C1\C=CCO1)c1ccc(N2CCOCC2)cc1`, the Activity in test [1] amounted to 86.92%; in test [2] it was 93.72%; in test [3], 58.54%; in test [4], 92.52%.

With `O=C(N/N=C\C=C\c1ccccc1)c1ccc(N2CCOCC2)cc1`, the Activity in test [1] came out at 85.67%; in test [2], 92.1%; in test [3], 55.7%; in test [4] it was 91.61%.

For `COc1cc(/C=N/NC(=O)c2ccc(N3CCOCC3)cc2)cc(OC)c1OC`, the Activity is listed as 96.88% in test [1], 90.24% in test [2], 35.83% in test [3] and 90.29% in test [4].

These data come from ChEMBL document CHEMBL1154054, “Novel 4-(morpholin-4-yl)-N'-(arylidene)benzohydrazides: synthesis, antimycobacterial activity and QSAR investigations” (Eur J Med Chem, 2009).
